In ChEMBL document CHEMBL1144781, “Identification of promiscuous small molecule activators in high-throughput enzyme activation screens” (J Med Chem, 2008) one finds Activity and EC50 data, which are given here for eight compounds.

pEC50: −log10 of the molar value. Active and inactive are the calls of the source. The rule behind the calls is not given here.

Broadly, the pEC50 is −log10 of the EC50, conventionally taken in molar units.

Experiment [1] can be described thus: Activation of procaspase 2 in presence of BSA.
Experiment [2] has as its target T1, Caspase-3 (Homo sapiens) (UniProt P42574).
T1 sequence (whole entry): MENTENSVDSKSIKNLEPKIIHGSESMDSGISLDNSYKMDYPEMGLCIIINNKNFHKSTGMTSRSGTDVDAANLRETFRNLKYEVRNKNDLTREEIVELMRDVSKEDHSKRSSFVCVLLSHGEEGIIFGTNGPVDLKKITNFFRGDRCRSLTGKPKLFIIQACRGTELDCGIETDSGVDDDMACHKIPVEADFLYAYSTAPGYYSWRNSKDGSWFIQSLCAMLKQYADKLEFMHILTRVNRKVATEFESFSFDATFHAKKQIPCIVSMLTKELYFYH
Briefly: Activation of caspase 3 after 30 mins.

The target of experiment [3] is T2, Caspase-2 (Homo sapiens, UniProt P42575).
T2 sequence (P42575 whole entry): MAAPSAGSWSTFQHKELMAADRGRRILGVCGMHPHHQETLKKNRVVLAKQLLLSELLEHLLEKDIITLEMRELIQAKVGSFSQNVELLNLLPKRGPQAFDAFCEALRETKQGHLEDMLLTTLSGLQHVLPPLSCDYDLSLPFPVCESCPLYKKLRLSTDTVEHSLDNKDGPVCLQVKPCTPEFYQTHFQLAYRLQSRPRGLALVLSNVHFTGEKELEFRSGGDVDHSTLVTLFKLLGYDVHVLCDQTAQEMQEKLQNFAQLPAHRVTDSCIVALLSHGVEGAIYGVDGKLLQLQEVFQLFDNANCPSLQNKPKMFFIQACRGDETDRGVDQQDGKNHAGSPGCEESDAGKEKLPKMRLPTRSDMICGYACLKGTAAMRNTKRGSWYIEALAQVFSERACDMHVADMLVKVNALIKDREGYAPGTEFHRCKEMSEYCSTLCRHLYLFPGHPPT
Kind of experiment: Activation of procaspase 2 after 24 hrs.

Experiment [4] can be described thus: Activation of alkaline phosphatase after 30 mins.
Experiment [5] deals with T3, Caspase-2 (Homo sapiens) (UniProt P42575).
T3 sequence (whole entry): T2 sequence (P42575 whole entry)
Briefly: Increase in procaspase 2 activity after 16 hrs in presence of surfactant CHAPS. The method, boiled down: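 Procaspase-2 was incubated with compound for 16 h in buffer containing CHAPS. Activity was then read by adding Ac-VDVAD-pNA substrate and monitoring absorbance at 405 nm.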

Experiment [6] concerns the target T3, Caspase-2 (Homo sapiens). Kind of experiment: Increase in procaspase 2 activity after 30 mins in presence of surfactant CHAPS. The gist of the method:
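Procaspase-2 was preincubated with compound for a short time (30 min) in CHAPS-containing buffer. Ac-VDVAD-pNA cleavage was then followed by absorbance at 405 nm.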

With `C[C@@H](CCC(=O)NCCC[N+](C)(C)CCCS(=O)(=O)[O-])[C@H]1CC[C@H]2[C@@H]3[C@H](O)C[C@@H]4C[C@H](O)CC[C@]4(C)[C@H]3C[C@H](O)[C@]12C`, in experiment [1], the outcome was inactive. In addition, the outcome in experiment [2] was Active.

The compound `CCCCCCCCCCNC(=O)CCC` showed a pEC50 in experiment [3] of 4.18.

For `CC1CCCN(CC(O)COc2ccc(C34CC5CC(CC(C5)C3)C4)cc2)C1` (stereo unspecified), the outcome in experiment [2] was Active. In experiment [3], this compound gave a pEC50 of 4.60.

Turning to `CCCCCCCCCCCCCCCC[n+]1ccccc1`, in experiment [3], the negative logarithm of the EC50 (pEC50) was 4.68.

In experiment [3], `Cc1cc(NNC(=O)C(c2ccccc2)c2ccccc2)c2ccc(C)c(C)c2n1` showed a pEC50 of 4.30.

For `NCCCNCCCCNCCCN` [SPERMINE], the outcome in experiment [2] was Active. Moreover, the pEC50 in experiment [3] was 5.07.

For the compound `NCCCNCCNCCCN`, the outcome in experiment [2] and in experiment [4] was Active. Further, the pEC50 in experiment [3] is 4.30.

On to `CN(C)CCNC(=O)COc1ccc(C23CC4CC(CC(C4)C2)C3)cc1`, for which the outcome in experiment [5] and in experiment [2] was Active. Also, the result in experiment [6] was inactive. Besides, the pEC50 in experiment [3] is 4.60.
